A short description of series [1]: Antibacterial activity against Clostridium difficile ATCC 43255 infected in golden syrian hamster assessed as survival rate at 20 mg/kg, po qd administered days 1 to 5 measured on days 6 to 21. The conditions noted are these: Clostridioides difficile. It is filed as functional. The essentials: (§1)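 Golden Syrian hamsters got clindamycin 10 mg/kg sc on day −1. On day 0 they were gavaged with ~7.5 × 10^6 CFU C. difficile ATCC 43255 (0.75 mL). From 24 h post-infection they were dosed orally once daily for up to 5 days (8/dose), in a NaOH/PEG-400/2.5% Cremophor EL solution diluted in pH 7.4 PBS. Vehicle controls were included, and animals were observed twice daily through day 21.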

In series [2] the test system is Clostridium difficile ATCC 43255. As to the kind of experiment: Antibacterial activity against Clostridium difficile ATCC 43255 infected in golden syrian hamster assessed as decrease in toxin level in cecum after 21 days by ELISA. It is filed as functional. The conditions noted are these: Caecum. An outline of the steps:
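In the clindamycin-pretreated, C. difficile-infected hamster model, oral compound was given once daily on days 1–5. Surviving animals were euthanized at study end (day 21). Cecal homogenates were assayed for C. difficile toxins A and B by Tox A/B II ELISA per kit directions.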
(In an ELISA, binding on a coated surface is turned into a signal by an enzyme label.)

Series [3] concerns Enterococcus faecalis. As to the kind of experiment: Antibacterial activity against Enterococcus faecalis ATCC 29212 by broth microdilution method. It is filed as functional. An outline of the steps: (§2)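 Broth microdilution MICs were run per CLSI M07-A8 (2009). The strain panel included C. difficile ATCC 43255, E. faecalis ATCC 29212 and S. pyogenes ATCC BAA-595.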
Background: Broth dilution looks for growth in wells or tubes with falling amounts of substance.

Series [4] is described as follows: Antibacterial activity against Clostridium difficile ATCC 43255 by broth microdilution method. It is filed as functional. The conditions noted are these: Clostridioides difficile. An outline of the steps:
as §2

A short description of series [5]: Plasma concentration in Clostridium difficile infected golden syrian hamster at 20 mg/kg, po qd administered for 5 days measured at 3 hrs post dose. Type of series: ADME, organism-based, Mesocricetus auratus. Also noted: dose 20 mg/kg, route oral. The conditions noted are these: in vivo, 3 h, BLD = below limit of detection. The essentials:
(§3)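 C. difficile-infected hamsters received 20 mg/kg orally (0.6 mL at 3.3 mg/mL) once daily for 5 days. At 1 and 3 h after the fifth dose, 3 animals per time point were sampled: plasma (K2-EDTA, cardiac puncture) and cecal contents. Cecal contents were homogenized in PBS/25% acetonitrile (final 1:25 dilution). Samples were protein-precipitated with acetonitrile containing glyburide internal standard.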

The nature of series [6]: Drug level in Clostridium difficile infected golden syrian hamster cecum at 20 mg/kg, po qd administered for 5 days measured at 3 hrs post dose. Type of series: ADME, organism-based, Mesocricetus auratus, Caecum. The conditions noted are these: read-out: Drug uptake. Also noted: dose 20 mg/kg, route oral. An outline of the steps:
as §3

Series [7] has as its system Escherichia coli. As to the kind of experiment: Inhibition of protein synthesis in Escherichia coli S30 extract at 2 uM after 75 mins by luciferase based luminescence assay relative to GE2270A. Type of series: functional.
Series [8] deals with Enterococcus faecalis. As to the kind of experiment: Antibacterial activity against Enterococcus faecalis NB04025 infected in CD1 mouse assessed as mouse survival up to 5 days. It is filed as functional. The conditions noted are these: NB04025, 120 h. The essentials: (§4)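 Female CD1 mice (21–25 g) were infected ip with 1 × 10^8 CFU/mouse, 10–100× the minimal lethal dose. E. faecalis NB04025 was given in 50% rat fecal extract and S. aureus ATCC 49951 in 0.9% NaCl. Compound was given by iv tail-vein bolus at 1 and 5 h post-inoculation, at several dose levels (6 mice/group). ED50 with 95% CI was derived by probit analysis of day-5 survival.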

The nature of series [9]: Plasma concentration in Clostridium difficile infected golden syrian hamster at 20 mg/kg, po qd administered for 5 days measured at 1 hr post dose. Type of series: ADME, organism-based, Mesocricetus auratus. Also noted: dose 20 mg/kg, route oral. The essentials:
as §3

The nature of series [10]: Antibacterial activity against Clostridium difficile ATCC 43255 infected in golden syrian hamster assessed as survival rate at 0.2 mg/kg, po qd administered days 1 to 5 measured on days 6 to 21. It is filed as functional. The conditions noted are these: Clostridioides difficile. The essentials: as §1
Series [11] concerns Streptococcus pyogenes. As to the kind of experiment: Antibacterial activity against Streptococcus pyogenes ATCC BAA-595 by broth microdilution method. It is filed as functional. The essentials:
as §2

Series [12] can be described thus: Drug level in Clostridium difficile infected golden syrian hamster cecum at 20 mg/kg, po qd administered for 5 days measured at 1 hr post dose. Type of series: ADME, organism-based, Mesocricetus auratus, Caecum. Also noted: dose 20 mg/kg, route oral. As to conditions: read-out: Drug uptake. The essentials:
as §3

Series [13] relates to Staphylococcus aureus. As to the kind of experiment: Antibacterial activity against Staphylococcus aureus ATCC 49951 infected in CD1 mouse assessed as mouse survival up to 5 days. Type of series: functional. As to conditions: ATCC 49951, 120 h. An outline of the steps:
as §4

Series [14] concerns Staphylococcus aureus. As to the kind of experiment: Antibacterial activity against Staphylococcus aureus A4.018 by broth microdilution method. Type of series: functional.
For series [15], the system named is Enterococcus faecium. As to the kind of experiment: Antibacterial activity against Enterococcus faecium 7130724 by broth microdilution method. It is filed as functional.
Series [16] relates to Clostridium difficile ATCC 43255. As to the kind of experiment: Antibacterial activity against Clostridium difficile ATCC 43255 infected in po dosed golden syrian hamster assessed as survival rate administered qd for days 1 to 5 measured on after 6 to 21 days. It is filed as functional, organism-based. An outline of the steps: as §1
Series [17] is described as follows: Antibacterial activity against Clostridium difficile ATCC 43255 infected in golden syrian hamster assessed as survival rate at 2 mg/kg, po qd administered days 1 to 5 measured on days 6 to 21. It is filed as functional. The conditions noted are these: Clostridioides difficile. An outline of the steps:
as §1

Series [18] is described as follows: Binding affinity to Escherichia coli GDPNP-labelled EF-Tu by surface plasmon resonance analysis. For orientation: SPR reads the build-up and loss of mass on a sensor chip optically.

Six compounds from ChEMBL document CHEMBL2062386, “Discovery of LFF571: an investigational agent for Clostridium difficile infection” (J Med Chem, 2012) can be followed below.

In brackets after ≈: the same amount, converted by molar mass. Activity calls are given as the source filed them. The calls are words filed in the database; no cut-off is given here.

Turning to `CN[C@H](CC(C)C)C(=O)N[C@H]1C(=O)N[C@@H](CC(N)=O)C(=O)N[C@H]2C(=O)N[C@H]3C(=O)N[C@H](C(=O)N[C@H](C(=O)O)c4cc(O)cc(O)c4-c4cc3ccc4O)[C@H](O)c3ccc(c(Cl)c3)Oc3cc2cc(c3O[C@@H]2O[C@H](CO)[C@@H](O)[C@H](O)[C@H]2O[C@H]2C[C@](C)(N)[C@H](O)[C@H](C)O2)Oc2ccc(cc2Cl)[C@H]1O` [VANCOMYCIN], the survival at 20 mg/kg in series [1] was determined as 25%. In addition, in series [2], the result was Active.
On to `CNC(=O)C[C@@H]1NC(=O)c2csc(n2)-c2ccc(-c3nc(NC(=O)[C@H]4CC[C@H](C(=O)O)CC4)cs3)nc2-c2csc(n2)-c2csc(n2)[C@H]([C@@H](O)c2ccccc2)NC(=O)CNC(=O)c2nc(sc2COC)[C@H](C(C)C)NC(=O)c2nc1sc2C`, for which the MIC in series [3] is 0.06 µg/mL (≈ 0.048 µM); in series [4], 0.06 µg/mL (≈ 0.048 µM); in series [11], 4 µg/mL (≈ 3.2 µM); in series [14], 0.125 µg/mL (≈ 0.1 µM); in [15], 0.06 µg/mL (≈ 0.048 µM). For the same compound, the Cp entry in series [5] is given as “BLD”; in series [9] (in vivo, 1 h, BLD = below limit of detection), “BLD”. In addition, in series [6], the concentration at 3 h came out at 39 µM. The survival at 20 mg/kg in series [1] came to 100%. 2 µM produced 30% inhibition in series [7]. The ED50 worked out at 0.6 mg/kg in series [8] and 5.2 mg/kg in series [13]. For the same compound, the survival at 0.2 mg/kg in [10] worked out at 0%. In addition, the result in series [2] was Active. In addition, in series [12], the concentration at 1 h was 18 µM. For the same compound, the Survival result in series [16] is “Dose-dependent effect”. Also, the survival at 2 mg/kg in [17] was 62.5%. The compound further had a Kd in [18] of 43 nM.
Regarding `CNC(=O)C[C@@H]1NC(=O)c2csc(n2)-c2ccc(-c3nc(N(CCCC(=O)O)C(=O)O[C@H]4CC[C@H](C(=O)O)CC4)cs3)nc2-c2csc(n2)-c2csc(n2)[C@H]([C@@H](O)c2ccccc2)NC(=O)CNC(=O)c2nc(sc2COC)[C@H](C(C)C)NC(=O)c2nc1sc2C`, the minimum inhibitory concentration (MIC) in series [3] is < 0.06 µg/mL; in series [4], 0.06 µg/mL (≈ 0.0444 µM); in [11] it was 1 µg/mL (≈ 0.739 µM); in series [14], 0.25 µg/mL (≈ 0.185 µM); in series [15], 0.06 µg/mL (≈ 0.0444 µM). Besides, the inhibition at 2 µM in series [7] came to 67%. Further, the values for the ED50 in series [8] and in series [13] were 2.2 mg/kg and 2.6 mg/kg, respectively.
As to `CNC(=O)C[C@@H]1NC(=O)c2csc(n2)-c2ccc(-c3nc(N(CCCCCC(=O)O)C(=O)O[C@H]4CC[C@H](C(=O)O)CC4)cs3)nc2-c2csc(n2)-c2csc(n2)[C@H]([C@@H](O)c2ccccc2)NC(=O)CNC(=O)c2nc(sc2COC)[C@H](C(C)C)NC(=O)c2nc1sc2C`, the MIC was < 0.06 µg/mL in series [3]; 0.06 µg/mL (≈ 0.0435 µM) in series [4]; 1 µg/mL (≈ 0.724 µM) in series [11]; 0.125 µg/mL (≈ 0.0905 µM) in series [14]; < 0.06 µg/mL in series [15]. In series [7], this compound came in with an inhibition at 2 µM of 67%. Besides, the figures for the 50% effective dose (ED50) in series [8] and in [13] were 0.8 mg/kg and 9.6 mg/kg, respectively. The compound further returned a Kd in series [18] of 6 nM.
Take `CNC(=O)C[C@@H]1NC(=O)c2csc(n2)-c2ccc(-c3nc(N(CCCCC(=O)O)C(=O)N[C@H]4CC[C@H](C(=O)O)CC4)cs3)nc2-c2csc(n2)-c2csc(n2)[C@H]([C@@H](O)c2ccccc2)NC(=O)CNC(=O)c2nc(sc2COC)[C@H](C(C)C)NC(=O)c2nc1sc2C`: the MIC in series [3] was 16 µg/mL (≈ 11.7 µM); in series [4] it was 1 µg/mL (≈ 0.732 µM); in series [11] it was 32 µg/mL (≈ 23.4 µM); in series [14], 16 µg/mL (≈ 11.7 µM); in [15], > 32 µg/mL. In addition, the inhibition at 2 µM in series [7] stood at 30%.
In the case of `CNC(=O)C[C@@H]1NC(=O)c2csc(n2)-c2ccc(-c3nc(N(CCCC(=O)O)C(=O)OCCCC(=O)O)cs3)nc2-c2csc(n2)-c2csc(n2)[C@H]([C@@H](O)c2ccccc2)NC(=O)CNC(=O)c2nc(sc2COC)[C@H](C(C)C)NC(=O)c2nc1sc2C`, the minimal inhibitory concentration (MIC) is 0.5 µg/mL (≈ 0.381 µM) in series [3]; 0.03 µg/mL (≈ 0.0229 µM) in series [4]; 2 µg/mL (≈ 1.52 µM) in [11]; 1 µg/mL (≈ 0.762 µM) in [14]; 0.5 µg/mL (≈ 0.381 µM) in series [15]. For the same compound, the Cp entry in [5] is recorded as “BLD”. In addition, in series [6], the concentration at 3 h amounted to 72 µM. In addition, in series [1], the survival at 20 mg/kg was determined as 100%. Also, the ED50 in series [8] and in series [13] was 11 mg/kg each time. In addition, the concentration at 1 h in series [9] (golden Syrian, plasma) was 0.0639 µM; in series [12] it was 129 µM. The survival at 0.2 mg/kg in series [10] was determined as 0%. The outcome in [2] was Active. Further, the survival at 2 mg/kg in series [17] was 100%. Moreover, in series [18], the Kd was 8 nM.

By MIC is commonly meant the lowest concentration that inhibits growth of the organism. For orientation: inhibition means the change of the read-out against control, counted positive when it falls. Lower therefore signals a response near the control. As usually defined, the ED50 is the dose that gives a 50% effect, or the effect in half of the subjects. By Kd is commonly meant the free concentration of one partner at which half of the binding sites on the other are occupied at equilibrium, for simple one-to-one binding.
